An excerpt weighted towards active compounds, which were near 4.3% of everything screened.
TAAR1 agonist = human TAAR1 agonists, primary screen, Fluo-8 calcium fluorescence, CHO RD-HGA16 cells; AID 624467, 2012; Trace amine-associated receptor 1 (Homo sapiens), Q96RJ0; actives 0.99% (n = 360,000); activation, % at 3 µM; vehicle wells 0%, saturating PEA agonist 100%;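 active = activation above the mean activation of all test compounds in the run plus 3 SD, cut at about 38% in these data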
Target sequence (Q96RJ0 whole entry, looked up): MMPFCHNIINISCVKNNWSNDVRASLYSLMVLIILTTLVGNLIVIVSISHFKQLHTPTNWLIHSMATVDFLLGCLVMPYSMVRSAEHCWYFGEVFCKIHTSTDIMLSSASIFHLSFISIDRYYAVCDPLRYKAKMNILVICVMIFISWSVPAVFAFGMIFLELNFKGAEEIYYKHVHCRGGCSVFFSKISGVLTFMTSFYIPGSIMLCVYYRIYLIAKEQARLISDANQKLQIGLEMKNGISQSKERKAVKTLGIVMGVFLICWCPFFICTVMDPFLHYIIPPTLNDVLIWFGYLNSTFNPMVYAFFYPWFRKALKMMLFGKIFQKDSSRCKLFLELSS
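System: CHO-derived RD-HGA16 cells with stable Gα16 and human TAAR1. Times: 17-24 h plating, Fluo-8 75 min 37 °C, 30 min RT. Measured by: calcium-sensitive Fluo-8 signal, excitation 470-495, emission 515-575 nm. Read-out basis: % activation relative to PEA EC100 response. Control set: DMSO and PEA EC100. Repeats: no replicates (n 1).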
TAAR1 antag = human TAAR1 antagonists, primary screen, Fluo-8 calcium fluorescence, CHO RD-HGA16 cells | Trace amine-associated receptor 1 (Homo sapiens), Q96RJ0 | antagonist | inhibition, % at 3 µM | actives 1.5% (n = 360,000) | AID 624466, 2012;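 active = inhibition above a per-plate cutoff, the mean inhibition of test compounds on that plate plus 3 SD, cut at about 49% in these data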
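Test system: CHO RD-HGA16 cells bearing hTAAR1 | Reagent: β-PEA, EC80 | Compound dosing: 3 µM, single point | Schedule: Dye loading 75 min at 37 °C, then 30 min room temperature | Signal: Calcium fluorescence with Fluo-8 | Evaluation: Percent inhibition of PEA-evoked calcium signal, max/basal emission ratio | Control set: DMSO-only wells and EC80 β-PEA-stimulated wells | Repeats: Singlicate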
MC4R ag barr = MC4R agonists recruiting beta-arrestin, primary screen, cell-based, luminescence, agonist arm of biased-ligand search | actives 0.98% (n = 360,000) | Melanocortin receptor 4 (Homo sapiens), P32245 | activation, % at 8.9 µM | U2OS MC4R beta-arrestin complementation; percent of melanotan II response, DMSO zero;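 active = activation above a per-plate cutoff, the mean activation of sample wells on that plate plus 3 SD, cut at about 8% in these data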
Beta2AR agonist = beta2AR agonists driving receptor internalization, primary screen, cell-based, FAP fluorogen, flow cytometry. Am2.2-beta2AR cells. response, % (concentration not given with the values). actives 0.43% (n = 340,000);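 active = response above a set limit, near 3 SD of response in nonfluorescent compounds, cut at about 42% in these data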
Target sequence (P07550 whole entry, looked up): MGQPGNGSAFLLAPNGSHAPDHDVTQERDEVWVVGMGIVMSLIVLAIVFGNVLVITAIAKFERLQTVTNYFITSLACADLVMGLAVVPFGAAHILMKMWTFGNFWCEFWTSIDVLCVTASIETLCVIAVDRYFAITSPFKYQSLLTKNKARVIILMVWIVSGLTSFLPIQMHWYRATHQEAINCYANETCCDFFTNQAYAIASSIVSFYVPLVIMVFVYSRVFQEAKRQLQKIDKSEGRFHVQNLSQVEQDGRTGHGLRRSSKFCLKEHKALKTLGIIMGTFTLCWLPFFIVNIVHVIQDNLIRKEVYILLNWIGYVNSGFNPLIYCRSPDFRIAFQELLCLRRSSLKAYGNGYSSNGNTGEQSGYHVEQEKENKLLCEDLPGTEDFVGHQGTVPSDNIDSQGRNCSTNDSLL
m5-HT2A agonist = mouse Htr2a agonists via beta-arrestin recruitment, primary screen, cell-based, luminescence; 5-hydroxytryptamine receptor 2A (Mus musculus), P35363; CHO-K1 mHTR2A beta-arrestin complementation; percent of 30 µM serotonin response; activation, % at 7.6 µM; actives 0.66% (n = 360,000); AID 624169, 2012;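 active = activation above a run cutoff, the mean activation of all tested compounds plus 3 SD, cut at about 14% in these data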
MC4R antagonist = MC4R antagonists of cAMP signaling, primary screen, cell-based, TR-FRET, antagonist arm of biased-ligand search; MC4R-expressing cells, MTII-stimulated cAMP, LANCE TR-FRET; inhibition, % at 6.5 µM; actives 0.48% (n = 360,000);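 active = inhibition above its plate's cutoff, the mean of tested wells on that plate plus 3 SD, cut at about 29% in these data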
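Assay system: U2OS cells stably expressing human melanocortin 4 receptor (MC4R) / Dosing: 6.5 µM / Timing: compound 30 min, challenge 1 h, detection 1 h / Measured by: Eu-cAMP/anti-cAMP TR-FRET, emission 671 nm / Replicates: singlicate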
Of the large screens only hits and unclear results are named; the others gave an inactive call.

O=C(C1=C(O)C(=O)N(CC2CCCO2)C1c1ccc(Cl)cc1Cl)c1ccco1 (configuration not stated)	none
O=C(Cn1cnc2ccccc21)N/N=C/C(Br)=C/c1ccccc1	TAAR1 antag 49
Cc1nc2scc(-c3ccc(C(C)(C)C)cc3)c2c(=O)n1N	TAAR1 antag 51
Cc1ccc(Cl)cc1-c1cc(C(=O)NCc2cc(C(F)(F)F)cc(C(F)(F)F)c2)[nH]n1	none (no result: Beta2AR agonist)
O=C(CSc1ccccc1)Nc1nc2ccccc2[nH]1	none
O=C(/C=C/c1ccccc1)NC(=S)NNC(=O)Cc1cccs1	TAAR1 agonist 53
Cc1cccc(C)c1OCC(O)CN (configuration not stated)	TAAR1 agonist 41
CCCCC1C(=O)N(c2ccccc2)N(c2ccc(O)cc2)C1=O (configuration not stated)	Beta2AR agonist 61
CCN(c1ccccc1)S(=O)(=O)c1cc(C(=O)Nc2ccc(F)c(F)c2)ccc1F	TAAR1 antag 56
COc1cccc(N2CCN(S(=O)(=O)c3ccc(-c4coc(C)n4)cc3)CC2)c1	none
CN(C)S(=O)(=O)c1ccc2c(c1)nc(CCC(=O)NCC(=O)Nc1ccc(F)c(F)c1F)n2C	none (no result: Beta2AR agonist)
COc1ccc(OC)c2[nH]c(=O)c(CCNC(C)=O)cc12	none
Oc1ccc(Nc2nc(NCC3CCCO3)c3ccccc3n2)cc1 (configuration not stated)	none
Cc1ccc(NS(=O)(=O)c2ccc(-n3cccn3)cc2)cc1C	MC4R ag barr 9.4
C/C(=N\NC(=O)C(c1ccccc1)c1ccccc1)c1ccccn1	Beta2AR agonist 46.2
Cc1cc(C)cc(NC(=O)CCC(=O)Nc2nnc(C(C)C)s2)c1	none
Cc1nn(-c2ccccc2)c(Cl)c1CN(C(=O)CCl)c1cccc2ccccc12	TAAR1 antag 50.5
CC1(C(=O)NS(=O)(=O)C2CC2)CCCN(C(=O)Cc2ccc(F)cc2)C1 (configuration not stated)	none (no result: Beta2AR agonist)
CNc1ccc2c3c(cccc13)C(=O)N(C)C2=O	TAAR1 agonist 157
Cc1ccc(Cn2c(CCNc3nc(-c4ccc(Cl)c([N+](=O)[O-])c4)cs3)nc3cc(C(=O)NCCCO)ccc32)cc1	TAAR1 antag 55
CCc1c(-c2ccc(Br)cc2)ncn1CCc1ccccc1OC	none (no result: MC4R ag barr, Beta2AR agonist, m5-HT2A agonist, MC4R antagonist)
CCCOc1ccc(-c2c(C(=O)N/N=C/c3ccsc3)nnn2-c2nonc2N)cc1	none
CN(Cc1ccc2c(c1)CCCN2C)C(=O)[C@H]1O[C@@H](n2cnc3c(N)ncnc32)[C@H](O)[C@@H]1O	none (no result: MC4R ag barr, Beta2AR agonist, MC4R antagonist)
O=c1[nH]cnc2nn(C3OC(CO)C(O)C3O)nc12 (configuration not stated)	none (no result: MC4R ag barr, Beta2AR agonist, m5-HT2A agonist, MC4R antagonist)
COc1ccc(-c2ccc3c(c2)S(=O)(=O)c2cccc(C(=O)N4CCN(c5c(Cl)cncc5Cl)CC4)c2C3=O)cc1OC	none
O=C(NCc1ccc(F)cc1)c1cccc(S(=O)(=O)N2CCOCC2)c1	none
CC(C)S(=O)(=O)c1ccc(C(=O)Nc2ccc(F)cc2F)cn1	none
O=C(Nc1nc(-c2cccc([N+](=O)[O-])c2)cs1)C(c1ccccc1)c1ccccc1	none
O=C(N/N=C/c1ccncc1)c1cc2ccccc2cc1O	none
Cc1ccc(Nc2nc(NCCO)nc3c2cnn3C)cc1Cl	TAAR1 agonist 38
O=C(Nc1ccccc1Cl)C1CCCN(S(=O)(=O)c2cccc3cccnc23)C1 (configuration not stated)	none
Nc1ccn([C@@H]2O[C@H](C(=O)N[C@H](Cc3ccccc3)C(=O)N[C@H]3CCCCNC3=O)[C@@H](O)[C@H]2O)c(=O)n1	none (no result: MC4R ag barr, Beta2AR agonist, m5-HT2A agonist, MC4R antagonist)
COc1ccc(Nc2c(-c3ccco3)nc3cccc(C)n23)cc1	TAAR1 agonist 39
COc1cc(NC(=O)c2cc3ccccc3cc2O)c(OC)cc1Cl	TAAR1 antag 49, m5-HT2A agonist 21
O=C(NC1CCCC1)C(c1ccsc1)N(Cc1ccccc1)C(=O)Cc1cccs1 (configuration not stated)	TAAR1 antag 52
N/C(=N\OC(=O)C(c1ccccc1)c1ccccc1)c1ccccn1	Beta2AR agonist 58.3
CCOC(=O)c1c(S(=O)(=O)NCCc2ccccc2)c(C)n(C)c1C	TAAR1 agonist 38.6
COc1ccc(C(=O)CNc2ccccc2CO)cc1	none
CCSc1nnc(NC(=O)c2csc3c2CCC(C)C3)s1 (configuration not stated)	none
COC(=O)c1ccc(COc2ccccc2/C=C/C(=O)c2ccc(OCC(=O)O)cc2)cc1	Beta2AR agonist 47
C/C(=N\NC(=O)c1cc(O)ccc1O)c1cccc(NC(=O)c2ccc(Cl)cc2)c1	TAAR1 antag 51
CC(C)CNC(=O)COC(=O)c1c2c(nc3ccccc13)/C(=C/c1cccs1)CC2	MC4R ag barr 9.5
CCCCCCC[C@@H](C/C=C/CCC(=O)O)OC	none
O=C(O)Cc1ccc(NC(=O)Cc2ccc3ccccc3c2)cc1	none
CC1CCN(c2ccc3c(c2)S(=O)(=O)c2cccc(C(=O)NC4CCCCC4)c2C3=O)CC1	TAAR1 agonist 41, TAAR1 antag 71
O=C(C=Cc1ccccn1)c1ccccc1O	Beta2AR agonist 49
C#CCN(Cc1ccco1)C(=O)c1nnc2c3cc(OC)ccc3n(S(=O)(=O)c3ccc(OC)cc3)c2n1	none (no result: MC4R ag barr, Beta2AR agonist, m5-HT2A agonist, MC4R antagonist)
Cc1ccccc1COC(=O)CCCC1=NS(=O)(=O)c2ccccc2N1	TAAR1 agonist 50
Cc1cccc(-c2cc(C(=O)NCc3ccccn3)c3ccccc3n2)c1	TAAR1 antag 53
COc1ccc(/C=N\n2nnc3ccccc32)cc1	MC4R ag barr 9.0
Oc1ccc(/C=N/Nc2ccc(Cl)nn2)c(O)c1O	Beta2AR agonist 92
CN(c1ccccc1)S(=O)(=O)c1ccc(Cl)c(C(=O)OCC(=O)c2c(N)n(C)c(=O)n(C)c2=O)c1	TAAR1 antag 61
CSC1=NC(C)(C)C=C(/C=C/c2ccc(Cl)cc2)N1	Beta2AR agonist 84

Screening data deposited in PubChem BioAssay by several laboratories.
